This is a sample that favours compounds with a hit; in the whole collection about 2.3% have one here.
HCV NS3 hel inh: inhibitors of Hepatitis C virus NS3 helicase | NS3 helicase DNA unwinding, Cy5 molecular beacon fluorescence | inhibition, % at 10.9 µM | actives 0.56% (n = 290,000) | AID 1800;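 active means inhibition above the mean of all tested compounds plus 3 SD, set per campaign, cut at about 35% in these data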;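 further: 0% = DMSO wells and 100% = thioflavine S control wells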
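Assay system: hepatitis C virus NS3 helicase domain fragment enzyme. Also added: annealed dual-labelled DNA beacon duplex, ATP-started. Timing: 1 h reaction at 25 °C, ATP-initiated. Technique: Cy5 fluorescence at 0 and 60 min, beacon hairpin quenching. Evaluation: % inhibition of unwinding. Replication: one well per compound.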
EBNA-1 inhibitor: blocks EBNA-1 binding to DNA; EBNA-1 DNA binding, fluorescence polarization; actives 0.34% (n = 300,000); inhibition, % at 14.8 µM; in the data active means inhibition above about 28%
ZTA DNA inh: ZTA (EBV) inhibition in EBNA-1 counter-screen; P03206; ZTA-DNA binding, fluorescence polarization; inhibition, % at 11 µM; actives 0.15% (n = 320,000); AID 2234; in the data active means inhibition above about 33%
EBV gp42 block: EBV gp42 inhibition; Q1HVG2; AID 1085; actives 0.42% (n = 220,000); Fluorescence polarization binding assay, mP read-out; inhibition, % (tested at 21.74 µM); in the data active means inhibition above about 50%
Target sequence (Q1HVG2 whole entry, looked up): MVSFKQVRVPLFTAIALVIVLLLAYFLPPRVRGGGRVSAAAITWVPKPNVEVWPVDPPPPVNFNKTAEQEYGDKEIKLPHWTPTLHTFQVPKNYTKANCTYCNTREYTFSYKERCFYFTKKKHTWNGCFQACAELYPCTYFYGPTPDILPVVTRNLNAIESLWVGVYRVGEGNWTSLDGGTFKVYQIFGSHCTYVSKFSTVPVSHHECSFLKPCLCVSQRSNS
GPR7 antagonist: blocks human GPR7 receptor signaling. AID 1861. inhibition, % at 4.4 µM. actives 1.1% (n = 290,000). P48145. GPR7-expressing cells, fluorescence antagonist assay; in the data active means inhibition above about 16%, passing the limit was not always enough;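 further: cells stimulated with the agonist NPW; 0% = agonist with vehicle and 100% = vehicle without agonist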
Target sequence (P48145 whole entry, looked up): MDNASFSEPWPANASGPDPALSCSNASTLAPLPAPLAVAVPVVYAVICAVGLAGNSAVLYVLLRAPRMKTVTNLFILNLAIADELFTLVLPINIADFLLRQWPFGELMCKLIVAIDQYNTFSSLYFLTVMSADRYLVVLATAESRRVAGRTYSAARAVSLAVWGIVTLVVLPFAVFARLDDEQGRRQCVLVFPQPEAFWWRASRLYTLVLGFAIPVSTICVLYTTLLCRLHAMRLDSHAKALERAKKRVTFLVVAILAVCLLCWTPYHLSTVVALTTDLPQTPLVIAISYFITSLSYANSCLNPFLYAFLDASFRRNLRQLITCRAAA
HCV core dimer: HCV core protein dimerization inhibition; actives 0.33% (n = 300,000); TR-FRET GST/Flag-core106 dimerization, 1536-well; inhibition, % at 5 µM;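 active means inhibition above the mean of all tested compounds plus 3 SD, set per screening campaign, cut at about 45% in these data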
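Assay system: Tagged HCV core106 pair (GST and Flag) | Buffer or medium: KF-containing HEPES buffer, pH 7.45, DTT, CHAPS, BSA | Also added: Eu donor and XL665 acceptor anti-tag antibodies | Dosing: One concentration, 5 µM, in 0.5% DMSO | Timing: 4 h at 22.5 °C | Technique: TR-FRET 671 and 617 nm emission | Repeats: Singlicate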
NS3 helicase cf: HCV NS3 helicase inhibition, confirmation assay; shares compounds with HCV NS3 hel inh; AID 1943; actives 31% (n = 1,600); NS3 helicase DNA unwinding, Cy5 molecular beacon fluorescence; inhibition, % at 10.9 µM;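 active means inhibition above the mean of all tested compounds plus 3 SD, cutoff set per campaign, cut at about 36% in these data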
DNA FID counter: counter-screen for HCV NS3 helicase inhibitors: DNA intercalator displacement | shares compounds with HCV NS3 hel inh | DNA fluorescent intercalator displacement, fluorescence | inhibition, % at 7.9 µM | actives 4% (n = 1,600) | AID 1945; in the data active means inhibition above about 37%;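 further: 0% = vehicle and 100% = reference compound; higher means more displacement of ethidium bromide from the DNA hairpin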
DNA FID DR: DNA intercalator displacement in dose response. fluorescent intercalator displacement from DNA, fluorescence. 120 tested, under 10 active. IC50, µM. shares compounds with HCV NS3 hel inh. AID 2172; call rule not given here
The depositor's hits bear a star; x = no result given; + = active, no number.

SMILES	HCV NS3 hel inh	EBNA-1 inhibitor	ZTA DNA inh	EBV gp42 block	GPR7 antagonist	HCV core dimer	NS3 helicase cf	DNA FID counter	others
CCC(=O)Nc1cc(C(=O)O)ccc1Sc1ccc(C)cc1	2	-9	-12	-13	-2	6	x	x
COC(=O)c1c(NC(=O)CSc2nc3ccccc3c(=O)n2-c2ccccc2)sc(C)c1C	48*	4	11	-22	9	28	10	-20
CCOc1ccccc1N1CCN(c2nc(N)c(C#N)c(CC#N)c2C#N)CC1	36*	-4	-7	0	-13	11	-18	-10
O=C(CCC1CCN(Cc2ccc(Cl)cc2)CC1)NC1CC1	36*	-8	-11	x	-16	-6	-15	1
CCCCN(C(C)=O)C1CC(=O)N(c2ccc(OCCC)cc2)C1=O (centres undefined)	-10	2	-14	-10	-10	-6	x	x
CCCCOc1ccc(C(=O)Nc2ccc(S(=O)(=O)Nc3onc(C)c3C)cc2)cc1	40*	11	10	x	-18	19	54*	-21
CCN1CCN(Cc2ccc(NC(=O)c3cc(NC(=O)c4ccno4)cc(OC)c3)cc2C(F)(F)F)CC1	x	11	1	-19	x	-13	x	x
COc1ccc(C2(CNC(=O)/C=C/c3ccco3)CCCC2)cc1OC	38*	-5	4	-1	-14	23	-1	-55
Cc1cc(=O)oc2c(CN3CCCCC3)c(O)c(Cl)cc12	24	-2	-7	8	9	1	x	x
N=C1CCC(=N)c2c1c(O)c1ccccc1c2O	43*	25	37*	69*	-3	-23	50*	1
COC(=O)CN1C(=O)[C@H]2[C@@H](C3CC3)N3C(=O)CN(Cc4ccccn4)C(=O)[C@@]3(Cc3ccccc3)[C@H]2C1=O	4	2	1	x	-5	-2	x	x
O=C(CSc1nnc(-c2ccc(O)cc2)n1Cc1ccco1)c1cccs1	3	-31	-5	1	-1	5	x	x
CCCSc1nc(C)c(-c2csc(C(C#N)=C3CCCC3)n2)cc1C#N	52*	1	-9	-26	-8	61*	30	31
CN(c1cccc(NC(=O)c2ccc(Cl)c(S(=O)(=O)N3CCOCC3)c2)c1)S(C)(=O)=O	-2	x	x	x	-5	x	x	x
O=C(CCN1C(=O)/C(=C/c2ccco2)SC1=S)Nc1ccc(O)cc1C(=O)O	42*	x	x	x	-8	x	66*	13
Cc1cc(/C=C2/C(=O)N(C)C(=S)N2C)c(C)n1C1CC1	6	1	-4	-5	-6	11	x	x
CCOC(=O)C1(C)C=C(Nc2ccc(O)cc2)C(=O)N1c1ccc(O)cc1 (centres undefined)	38*	-15	-21	2	-6	-15	-10	14
CCOc1ccc(-n2nc3cc(C)c(N)cc3n2)cc1	63*	2	3	x	1	23	-9	0
O=C1NC(=O)/C(=C/c2ccccc2OCc2ccccc2)S1	6	-7	16	-2	-7	0	x	x
Cc1ccc(C(C)C)c(OCC(=O)NC(=S)Nc2ccccc2N2CCOCC2)c1	-9	0	-3	x	-46	3	x	x
CCOC(=O)c1ccccc1NC(=O)COC(=O)CSc1ccccc1	x	-10	-11	x	x	1	x	x
CCOC(=O)Cc1csc(N/N=C\c2ccc(N(C)C)cc2)n1	50*	-5	-9	x	1	18	-16	2
NNC(=S)Nc1cccc(-c2n[nH]c(=S)o2)c1	37*	11	5	-11	-7	4	2	-9
CCOc1cccc(-c2c(C(=O)N/N=C/c3ccc(Br)cc3)nnn2-c2nonc2N)c1	-11	-3	3	x	-2	15	x	x
Cc1cc(-c2csc(NC(=O)c3ccc(S(=O)(=O)N(C)C)cc3)n2)c(C)n1-c1ccccc1	66*	-1	6	-1	4	42	34	28
SMILES	HCV NS3 hel inh	EBNA-1 inhibitor	ZTA DNA inh	EBV gp42 block	GPR7 antagonist	HCV core dimer	NS3 helicase cf	DNA FID counter	others
O=C1CN(C(=O)N[C@@H](Cc2ccccc2)C(=O)N[C@@H](Cc2ccccc2)C(=O)O)c2ccccc2N1	36*	-6	0	x	18	-3	-23	-31
Oc1c(Br)cc(Cl)cc1C=Nc1ccc(N2CCOCC2)cc1	43*	2	12	1	2	-4	13	13
Cc1nn(Cc2ccc(Cl)cc2)c(C)c1NC(=O)c1noc2c1CCc1ccccc1-2	57*	7	18	-3	-4	27	-15	-43
Cn1ccnc1Sc1ccc(/C=N/NC(=O)c2ccccc2[N+](=O)[O-])cc1[N+](=O)[O-]	-1	-6	7	-16	-7	7	x	x
CNc1ccc(Br)cc(C(=O)/C=C/c2ccc3c(c2)OCO3)c1=O	54*	3	-8	26	13	56*	45*	4
O=C(Nc1cccc2cccc(NC(=O)c3ccco3)c12)c1ccco1	0	-3	13	-19	-7	48*	x	x
O=C1ON=C(c2ccccc2)/C1=C/c1ccc(O)c(O)c1	46*	2	4	x	-9	11	17	4
COc1ccc(C(=O)N/N=C\c2coc3ccc(Cl)cc3c2=O)cc1	-1	0	-17	x	11	-6	x	x
CCOC(=O)c1cnc(-c2ccccc2)nc1N1CCOCC1	49*	-8	-2	-1	-17	0	-14	-20
O=C(CNS(=O)(=O)c1ccccc1)OCC(=O)c1ccc(Br)cc1	3	1	3	x	-9	1	x	x
COc1ccc(N2CCN(C(=O)NCc3cccc(OC)c3)CC2)cc1	5	-6	-1	x	4	-10	x	x
CCc1nnc(NS(=O)(=O)c2ccc(N/C=C\C(=O)c3cccc4ccccc34)cc2)s1	55*	14	16	6	7	14	33	14
Oc1c(Br)cc(/C=N/n2c(-c3ccccc3)n[nH]c2=S)c(Br)c1O	39*	0	2	x	-10	6	65*	22
O=C(O)/C(=C/c1ccco1)NC(=O)c1ccccc1	21	-5	-6	-1	-9	-6	x	x
CCOC(=O)c1ccc(N2CCN(c3ccccc3F)CC2)c(NC(=O)Nc2ccccc2)c1	0	2	-7	-4	19	14	x	x
Cc1cc(-c2csc(NC(=O)c3ccccc3C(F)(F)F)n2)c(C)n1Cc1ccccc1	50*	3	2	-13	-9	37	6	0
Cn1nnnc1SCC(=O)Nc1ccc(Cl)c(S(=O)(=O)N2CCOCC2)c1	-9	4	-7	-5	-7	-4	x	x
CCOc1ccc(-n2nc3ccc(N)cc3n2)cc1	44*	x	x	x	-22	x	-15	-1
Cc1ccc(-n2c(C)nnc2SCC(=O)N2CCc3ccccc3C2)cc1	-5	-5	-8	-18	-11	-4	x	x
CCc1ccccc1NC(=O)CN(C)S(=O)(=O)c1ccc(-c2ccc(=O)[nH]n2)s1	8	5	14	x	-10	12	x	x
